Experimental data from ChEMBL document CHEMBL3046601, “Synthesis and herbicidal activity of N,N-diethyl-3-(arylselenonyl)-1H-1,2,4-triazole-1-carboxamide” (2006).

Experiments:
Assay type in all cases: functional
Cucumis sativus [1] = assay: Herbicidal activity against Cucumis sativus jinyou 15 (cucumber) assessed as inhibition of weed growth at 500 ug/mL measured 15 days post compound treatment by pot-culture method; conditions: jinyou 15, 360 h, read-out: GI
In short: (§1)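 Pot-culture assay on whole plants. Compounds were dissolved in toluene, diluted in water, and emulsified with a drop of Tween 80. Five parallel tests per compound, each compared with an untreated control, read as the ratio of growth inhibition. The 500 µg/mL level was the preliminary screen; the follow-up used 0.9375–15 µg/mL on cucumber, rice and semen euphorbiae.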

[2] = Herbicidal activity against semen euphorbiae assessed as inhibition of weed growth at 500 ug/mL measured 15 days post compound treatment by pot-culture method; conditions: 360 h; read-out: GI; in short: as §1
Echinochloa crus-galli [3] = assay: Herbicidal activity against semen euphorbiae assessed as inhibition of weed growth at 7.5 ug/mL measured 15 days post compound treatment by pot-culture method; conditions: 360 h, read-out: GI; in short: as §1
Cucumis sativus [4] = assay: Herbicidal activity against Cucumis sativus jinyou 15 (cucumber) assessed as inhibition of weed growth at […] measured 15 days post compound treatment by pot-culture method; conditions: jinyou 15, 360 h, read-out: GI; in short: as §1
Oryza sativa [5] = assay: Toxicity against Oryza sativa xiuanyou 63 (rice) assessed as growth inhibition at 1.875 ug/mL measured 15 days post compound treatment by pot-culture method; conditions: xiuanyou 63, 360 h, read-out: GI; in short: as §1
Echinochloa crus-galli [6] = assay: Herbicidal activity against semen euphorbiae assessed as inhibition of weed growth at 3.75 ug/mL measured 15 days post compound treatment by pot-culture method; conditions: 360 h, read-out: GI; in short: as §1
Echinochloa crus-galli [7] = assay: Herbicidal activity against semen euphorbiae assessed as inhibition of weed growth at 0.9375 ug/mL measured 15 days post compound treatment by pot-culture method; conditions: 360 h, read-out: GI; in short: as §1
Oryza sativa [8] = assay: Toxicity against Oryza sativa xiuanyou 63 (rice) assessed as growth inhibition at 3.75 ug/mL measured 15 days post compound treatment by pot-culture method; conditions: xiuanyou 63, 360 h, read-out: GI; in short: as §1
Echinochloa crus-galli [9] = assay: Herbicidal activity against semen euphorbiae assessed as inhibition of weed growth at 15 ug/mL measured 15 days post compound treatment by pot-culture method; conditions: 360 h, read-out: GI; in short: as §1
Oryza sativa [10] = assay: Toxicity against Oryza sativa xiuanyou 63 (rice) assessed as growth inhibition at 15 ug/mL measured 15 days post compound treatment by pot-culture method; conditions: xiuanyou 63, 360 h, read-out: GI; in short: as §1
Oryza sativa [11] = assay: Toxicity against Oryza sativa xiuanyou 63 (rice) assessed as growth inhibition at 0.9375 ug/mL measured 15 days post compound treatment by pot-culture method; conditions: xiuanyou 63, 360 h, read-out: GI; in short: as §1
Echinochloa crus-galli [12] = assay: Herbicidal activity against semen euphorbiae assessed as inhibition of weed growth at 1.875 ug/mL measured 15 days post compound treatment by pot-culture method; conditions: 360 h, read-out: GI; in short: as §1
Oryza sativa [13] = assay: Toxicity against Oryza sativa xiuanyou 63 (rice) assessed as growth inhibition at 7.5 ug/mL measured 15 days post compound treatment by pot-culture method; conditions: xiuanyou 63, 360 h, read-out: GI; in short: as §1
Cucumis sativus [14] = assay: Herbicidal activity against Cucumis sativus jinyou 15 (cucumber) assessed as inhibition of weed growth at 3.75 ug/mL measured 15 days post compound treatment by pot-culture method; conditions: jinyou 15, 360 h, read-out: GI; in short: as §1

SMILES | inhibition of growth at 500 µg/mL (Cucumis sativus [1]) [%] | inhibition of growth at 500 µg/mL [2] [%] | also measured
CCN(CC)C(=O)n1cnc([Se](=O)(=O)c2ccc([N+](=O)[O-])cc2)n1 | 26.9 | 46.4 | 
CCN(CC)C(=O)n1cnc([Se](=O)(=O)c2ccccc2)n1 | 8.75 | 4.18 | 
CCN(CC)C(=O)n1cnc([Se](=O)(=O)c2ccc(C)cc2C)n1 | 42 | 51 | 
CCN(CC)C(=O)n1cnc(S(=O)(=O)c2c(C)cc(C)cc2C)n1 [CAFENSTROLE] | 100 | 100 | inhibition of growth at 7.5 µg/mL (Echinochloa crus-galli [3]): 95.6%; inhibition of growth (Cucumis sativus [4]): 100%; inhibition of growth at 1.875 µg/mL (Oryza sativa [5]): 13.9%; inhibition of growth at 3.75 µg/mL (Echinochloa crus-galli [6]): 84.4%; inhibition of growth at 0.9375 µg/mL (Echinochloa crus-galli [7]): 17.8%; inhibition of growth at 3.75 µg/mL (Oryza sativa [8]): 47.2%; inhibition of growth at 15 µg/mL (Echinochloa crus-galli [9]): 100%; inhibition of growth at 15 µg/mL (Oryza sativa [10]): 100%; inhibition of growth at 0.9375 µg/mL (Oryza sativa [11]): 0%; inhibition of growth at 1.875 µg/mL (Echinochloa crus-galli [12]): 46.7%; inhibition of growth at 7.5 µg/mL (Oryza sativa [13]): 72%
CCN(CC)C(=O)n1cnc([Se](=O)(=O)c2ccc(Cl)cc2)n1 | 18.6 | 17 | 
CCN(CC)C(=O)n1cnc([Se](=O)(=O)c2ccc(F)c(Cl)c2)n1 | 10.7 | 39.6 | 
CCN(CC)C(=O)n1cnc([Se](=O)(=O)c2ccc(C(F)(F)F)c(Cl)c2)n1 | 15.3 | 45.6 | 
CCN(CC)C(=O)n1cnc([Se](=O)(=O)c2ccc(F)cc2F)n1 | 33.9 | 53.9 | 
CCN(CC)C(=O)n1cnc([Se](=O)(=O)c2ccc(OC)cc2)n1 | 30.3 | 63.9 | 
CCN(CC)C(=O)n1cnc([Se](=O)(=O)c2ccc(F)c(F)c2)n1 | 44 | 44.3 | 
CCN(CC)C(=O)n1cnc([Se](=O)(=O)c2cccc(C(F)(F)F)c2)n1 | 18.5 | 25.2 | 
CCN(CC)C(=O)n1cnc([Se](=O)(=O)c2c(C)cc(C)cc2C)n1 | 100 | 100 | inhibition of growth at 7.5 µg/mL (Echinochloa crus-galli [3]): 91.1%; inhibition of growth at 7.5 µg/mL (Oryza sativa [13]): 8.3%; inhibition of growth at 3.75 µg/mL (Cucumis sativus [14]): 100%
CCN(CC)C(=O)n1cnc([Se](=O)(=O)c2c(C)cccc2C)n1 | 100 | 100 | inhibition of growth at 7.5 µg/mL (Echinochloa crus-galli [3]): 88.9%; inhibition of growth at 7.5 µg/mL (Oryza sativa [13]): 2.8%; inhibition of growth at 3.75 µg/mL (Cucumis sativus [14]): 100%
